In ChEMBL document CHEMBL1773027, “Development of new indole-derived neuroprotective agents” (2011):
Activity calls are given as the source filed them. The calls are words filed in the database; no cut-off is given here.

Assays:
Rattus norvegicus [1] = assay: Neuroprotective activity against ACR-intoxicated Sprague-Dawley rat assessed as decrease in LDH level in brain at 50 mg/kg, ip administered 10 mins prior to ACR injection 3 days per week for 3 weeks by spectrofluorimetrically relative to control; assay type: functional; parameters: scale not given: the % may be the effect or the level left; settings: route intraperitoneal
Summary of the method: (§1)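 Female Sprague–Dawley rats (n = 10/group) were dosed ip with ACR 50 mg/kg (water). Pretreatment was 50 mg/kg ip in 2% Tween 80 given 10 min earlier, 3 days/week for 3 weeks. The brain 10% homogenate (50 mM Tris–HCl pH 7.4, 300 mM sucrose) was centrifuged 1800 × g for 10 min at 4 °C. Supernatant LDH and CK activities were read spectrophotometrically by kit, as U/mg protein.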

Rattus norvegicus [2] = assay: Neuroprotective activity against ACR-intoxicated Sprague-Dawley rat assessed as increase in adrenaline level in brain at 50 mg/kg, ip administered 10 mins prior to ACR injection 3 days per week for 3 weeks by ELISA relative to control; assay type: functional; settings: route intraperitoneal
Summary of the method: (§2)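 Female Sprague–Dawley rats (n = 10/group) were injected with ACR 50 mg/kg ip in water, with agent at 50 mg/kg ip in 2% Tween 80 10 min before, 3 days/week for 3 weeks. Brain was homogenized 10% w/v in 50 mM Tris–HCl pH 7.4 with 300 mM sucrose and spun 1800 × g for 10 min at 4 °C. Adrenaline and noradrenaline were measured in the supernatant, as ng/mg protein.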

Rattus norvegicus [3] = assay: Neuroprotective activity against ACR-intoxicated Sprague-Dawley rat assessed as decrease in malinoaldehyde level in brain at 50 mg/kg, ip administered 10 mins prior to ACR injection 3 days per week for 3 weeks […] relative to control; assay type: functional; parameters: scale not given: the % may be the effect or the level left; settings: route intraperitoneal
Rattus norvegicus [4] = assay: Neuroprotective activity against ACR-intoxicated Sprague-Dawley rat assessed as increase in CK level in brain at 50 mg/kg, ip administered 10 mins prior to ACR injection 3 days per week for 3 weeks by spectrofluorimetrically relative to control; assay type: functional; settings: route intraperitoneal; summary of the method: as §1
Rattus norvegicus [5] = assay: Neuroprotective activity against ACR-intoxicated Sprague-Dawley rat assessed as increase in dopamine level in brain at 50 mg/kg, ip administered 10 mins prior to ACR injection 3 days per week for 3 weeks by spectrofluorimetrically relative to control; assay type: functional; settings: route intraperitoneal
Summary of the method: (§3)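 In this rat model (female Sprague–Dawley, n = 10/group), ACR 50 mg/kg ip in water was preceded by 10 min with agent at 50 mg/kg ip in 2% Tween 80, 3 days/week for 3 weeks. Brain dopamine was determined spectrofluorimetrically and expressed as ng/g tissue.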

Rattus norvegicus [6] = assay: Neuroprotective activity against ACR-intoxicated Sprague-Dawley rat assessed as increase in GSH level in brain at 50 mg/kg, ip administered 10 mins prior to ACR injection 3 days per week for 3 weeks […] relative to control; assay type: functional; settings: route intraperitoneal
Rattus norvegicus [7] = assay: Neuroprotective activity against ACR-intoxicated Sprague-Dawley rat assessed as increase in SOD level in brain at 50 mg/kg, ip administered 10 mins prior to ACR injection 3 days per week for 3 weeks by spectrofluorimetrically relative to control; assay type: functional; settings: route intraperitoneal
Summary of the method: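 Female Sprague–Dawley rats (160–180 g, n = 10/group) received ACR 50 mg/kg ip in water. Test agents were given at 50 mg/kg ip in 2% Tween 80, 10 min before ACR, 3 days/week for 3 weeks. Brain was homogenized 10% w/v in ice-cold 50 mM Tris–HCl pH 7.4 with 300 mM sucrose and spun 1800 × g for 10 min at 4 °C. Supernatant MDA, GSH, GPx and SOD were read spectrophotometrically by kit and expressed per mg protein (Lowry).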

Brain = assay: Neuroprotective activity against ACR-intoxicated Sprague-Dawley rat brain assessed as appearance of normal neuron at 50 mg/kg, ip administered 10 mins prior to ACR injection 3 days per week for 3 weeks by hematoxylin and eosin staining method relative to ACR group; assay type: functional, organism-based; parameters: dose 50 mg/kg
Summary of the method: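 After 3 weeks of ACR (50 mg/kg ip, water) plus pretreatment (50 mg/kg ip in 2% Tween 80, 10 min before, 3 days/week), rat brains were fixed in buffered formalin for 1 week. They were then washed in tap water for 24 h, dehydrated through graded alcohol, cleared in xylene and paraffin-embedded. Sections were examined microscopically for neuronal morphology.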

Rattus norvegicus [8] = assay: Neuroprotective activity against ACR-intoxicated Sprague-Dawley rat assessed as increase in noradrenaline level in brain at 50 mg/kg, ip administered 10 mins prior to ACR injection 3 days per week for 3 weeks by ELISA relative to control; assay type: functional; settings: route intraperitoneal; summary of the method: as §2
Rattus norvegicus [9] = assay: Neuroprotective activity against ACR-intoxicated Sprague-Dawley rat assessed as increase in Gpx level in brain at 50 mg/kg, ip administered 10 mins prior to ACR injection 3 days per week for 3 weeks […] relative to control; assay type: functional; settings: route intraperitoneal
Rattus norvegicus [10] = assay: Neuroprotective activity against ACR-intoxicated Sprague-Dawley rat assessed as decrease in GSH level in brain at 50 mg/kg, ip administered 10 mins prior to ACR injection 3 days per week for 3 weeks […] relative to control; assay type: functional; parameters: scale not given: the % may be the effect or the level left; settings: route intraperitoneal
Rattus norvegicus [11] = assay: Neuroprotective activity against ACR-intoxicated Sprague-Dawley rat assessed as decrease in dopamine level in brain at 50 mg/kg, ip administered 10 mins prior to ACR injection 3 days per week for 3 weeks by spectrofluorimetrically relative to control; assay type: functional; parameters: scale not given: the % may be the effect or the level left; settings: route intraperitoneal; summary of the method: as §3

SMILES	Activity (Rattus norvegicus [1]) [%]	Activity (Rattus norvegicus [2]) [%]	Activity (Rattus norvegicus [3]) [%]	Activity (Rattus norvegicus [4]) [%]	Activity (Rattus norvegicus [5]) [%]	Activity (Rattus norvegicus [6]) [%]	Activity (Rattus norvegicus [7]) [%]	Activity (Brain)	Activity (Rattus norvegicus [8]) [%]	Activity (Rattus norvegicus [9]) [%]	Activity (Rattus norvegicus [10]) [%]	Activity (Rattus norvegicus [11]) [%]
C=NC(Cc1c[nH]c2ccccc12)C(=O)C1C(N)=NNC1N (centres undefined)	20	15	22	22	15	9	12	Active	6	25	–	–
O=C(Cc1nnn[nH]1)NC(Cc1c[nH]c2ccccc12)C(=O)O (centres undefined)	35	67	26	64	29	36	94	Active	21	50	–	–
N[C@@H](Cc1c[nH]c2ccccc12)C(=O)O [TRYPTOPHAN]	35	17	25	27	21	9	18	–	16	38	–	–
C=NC(Cc1c[nH]c2ccccc12)C(=O)C1C(N)=NC(=N)N=C1N (centres undefined)	10	10	5	7	–	–	3	Active	1	1	18	2
CCOC(=O)c1c(N)cnc(Cc2c[nH]c3ccccc23)c1Nc1ccccc1	20	14	10	14	9	–	6	Active	2	23	18	–
